Consider one molecule from publication PMC6635014 (Dalton transactions (Cambridge, England : 2003), 2019).

Each structure is given as a SMILES string.

Common to all, as to type: cell-based
Assay [1] relates to doxorubicin-sensitive Colo 205 human colonic adenocarcinoma cells. In words: MTT assay for cytotoxic effect, Colo 205. The settings on record: read-out: IC50 (μM), 72 h Colo 205. The method, boiled down: (§1)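 Colo 205 and Colo 320/MDR-LRP were kept in RPMI 1640 with 10% heat-inactivated FBS, 2 mM L-glutamine, 1 mM Na-pyruvate and 10 mM HEPES, and detached with Trypsin-Versene. 1x10^4 cells per well went onto 2-fold serial compound dilutions (100 to 0.195 µM; DMSO stocks) for 72 h at 37 °C. Then MTT 4 h, SDS/0.01 M HCl overnight, OD 540/630 nm. IC50 from growth inhibition versus cell and medium controls. SF uses the MRC-5 IC50 from the same assay.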
On the technique in general: Tetrazolium dyes change colour on reduction, which living cells bring about.

The subject of assay [2] is multidrug resistant Colo 320/MDR-LRP human colonic adenocarcinoma cells. As to the kind of experiment: MTT assay for cytotoxic effect, Colo 320. In a few lines:
as §1

For assay [3], the system named is MRC-5 non-cancerous human embryonal lung fibroblast cells. As to the kind of experiment: MTT assay for cytotoxic effect, MRC-5. As to conditions: read-out: IC50 (μM), 72 h MRC-5. In a few lines: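 MRC-5 fibroblasts were grown in EMEM with 10% heat-inactivated FBS and seeded 24 h at 37 °C, 5% CO2. Medium was then replaced by 2-fold serial compound dilutions (100 to 0.195 µM; 10 mM DMSO stocks), 72 h at 37 °C. MTT for 4 h, then SDS in 0.01 M HCl overnight. OD read at 540/630 nm. IC50 from % growth inhibition relative to cell and medium controls.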

For `N.N.[Cl][Pt][Cl]` [Cisplatin, reference compound], the half-inhibitory concentration (IC50) in assay [1] came out at 31.9 ± 2.17 µM; in assay [2] (read-out: IC50 (μM), 72 h Colo 320, 72 h, MTT), 4.81 ± 0.68 µM; in assay [3], 12.4 ± 0.367 µM. The “SF(320) selectivity factor” value in assay [2] (SF(320) = IC50 MRC-5/IC50 Colo 320) turned out to be 3.

In general, IC50 refers to the point on the concentration scale where inhibition reaches its midpoint.
